Experimental data from different studies.
Protocols differ between the studies behind these lines.

| Structure (SMILES) | system | setting | endpoint | result |
| --- | --- | --- | --- | --- |
| CC(C)Cc1ccc(C(C)C(=O)O)cc1 (stereo not drawn) | PAMPA-BBB | pH 7.4 | Papp | 11.6 ×10⁻⁶ cm/s |
| CC(C)C[C@@H]1NC(=O)[C@H](C)NC(=O)[C@H](Cc2ccccc2)NCC2=CC=C(CN(C)C1=O)O2 | PAMPA | 100 µM, 17 h, pH 6.4 | Papp | 1.9 ×10⁻⁶ cm/s |
| O=C1CC[C@H](N2Cc3cc(N4CCN(CC5CCN(c6ccc([C@@H]7c8ccc(O)cc8CC[C@@H]7c7ccccc7)cc6)CC5)CC4)ccc3C2=O)C(=O)N1 | female Sprague-Dawley rat, plasma | intravenous, 5 mg/kg, fed | AUC(0-inf) | 11600 ng·h/mL |
| CC(C)C[C@@H]1NC(=O)CN(C)C(=O)[C@H](Cc2ccccc2)NCC2=CC=C(CNC1=O)O2 | PAMPA | 100 µM, 17 h, pH 6.4 | Papp | 1.3 ×10⁻⁶ cm/s |
| CC(C)NCC(O)COc1cccc2ccccc12 (stereo not drawn) | PAMPA | 40 µM, 5 h, pH 7.4 | Papp | 14.3 ×10⁻⁶ cm/s |
| O=[N+]([O-])c1ccc2c(c1)S(=O)(=O)C=C2 | PAMPA-BBB | pH 7.4 | Papp | 3.98 ×10⁻⁶ cm/s |
| N#C[C@@]12C[C@@H]1[C@@H](n1cnc3c(N[C@@H](C4CCC4)C4CC4)nc(I)nc31)[C@H](O)[C@@H]2O | male Wistar rat, plasma | oral, 10 mg/kg | AUC(0-inf) | 349 ng·h/mL |
| CCCCCCCc1[nH]c2ccccc2c(=O)c1O | PAMPA | 40 µM, 5 h, pH 7.4 | Papp | 1.2 to 4 ×10⁻⁶ cm/s |
| Cc1c(C(=O)O)ccc2c3n(nc12)[C@@H]1[C@H](C3)N(CC2CC2)[C@@]2(C(=O)Nc3cc(Cl)ccc32)[C@H]1c1cccc(Cl)c1F | female minipig, plasma | oral, 2 mg/kg | Cmax | 900 nM |
